# Experimental data: ChEMBL document CHEMBL3297649, “Structure-activity relationships of privileged structures lead to the discovery of novel biased ligands at the dopamine D₂ receptor” (J Med Chem, 2014)
# Activity calls are given as the source filed them. No cut-off for these calls is given here.
# Assays:
# [1] = target: T1, D(2) dopamine receptor (Homo sapiens, UniProt P14416); experiment: Displacement of [3H]spiperone from human D2L receptor expressed in FlpIn CHO cell membrane after 3 hrs by liquid scintillation counting analysis; format: cell membranes
# How it was run: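 Membranes from D2L FlpIn CHO cells, 3 μg, with 0.05 nM [3H]spiperone, 100 μM GppNHp and varied competitor in 20 mM HEPES, 100 mM NaCl, 6 mM MgCl2, 1 mM EGTA, 1 mM EDTA, pH 7.4, 3 h at 37 °C. Filtered on GF/B, washed in ice-cold saline, counted by liquid scintillation. Three experiments in duplicate.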
# [2] = target: T1, D(2) dopamine receptor; experiment: Antagonist activity at human D2L receptor expressed in FlpIn CHO cells assessed as inhibition of dopamine-induced ERK1/2 phosphorylation treated for 30 mins prior to dopamine stimulation for 5 mins by AlphaScreen assay; format: cell-based
# How it was run: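 D2L-FlpIn CHO cells serum-starved overnight. Compound serial dilutions preincubated 30 min at 37 °C, then 10 nM dopamine added for 5 min. Lysed in SureFire buffer, pERK1/2 read by AlphaScreen. pIC50 is the mean of three to four separate experiments run in duplicate.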
# [3] = target: T1, D(2) dopamine receptor; conditions: CHO, at 10 µM
# [4] = target: T1, D(2) dopamine receptor; experiment: Agonist activity at human D2L receptor expressed in FlpIn CHO cells assessed as induction of ERK1/2 phosphorylation at 10 uM by AlphaScreen assay; format: cell-based
# How it was run: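 Time-course ERK1/2 phosphorylation screen at 10 μM in FlpIn CHO cells stably expressing human D2L, seeded 50 000 cells/well, serum-starved overnight. Compounds applied at 37 °C over a time course to find peak stimulation time. Stimulation stopped by SureFire lysis, 5 min shaking at room temperature, lysate read by AlphaScreen.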
# [5] = Retention time of the compound by HPLC analysis; format: physicochemical
# How it was run: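 Reverse-phase C8 column, 0.1% TFA/water vs 0.1% TFA/80% MeOH; 100% A 10 min, 80% B over 2 min, back to 100% A over 10 min; 1 mL/min, detection at 214 nm.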
# [6] = target: T1, D(2) dopamine receptor; experiment: Partial agonist activity at human D2L receptor expressed in FlpIn CHO cells assessed as induction of ERK1/2 phosphorylation by AlphaScreen assay; format: cell-based
# How it was run: (§1)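 Stable human D2L FlpIn CHO cells serum-starved overnight, then given concentration series of agonist at 37 °C for 5–10 min, the per-compound peak time from time-course runs. Lysed with SureFire buffer and pERK1/2 detected by AlphaScreen. Three-parameter logistic fit gives pEC50; Emax as % of maximal dopamine response. Three to four experiments in duplicate.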
# [7] = target: T1, D(2) dopamine receptor; experiment: Partial agonist activity at human D2L receptor expressed in FlpIn CHO cells assessed as induction of ERK1/2 phosphorylation by AlphaScreen assay relative to dopamine; format: cell-based; how it was run: as §1
# [8] = target: T1, D(2) dopamine receptor; conditions: CHO
# [9] = target: T1, D(2) dopamine receptor; conditions: CHO; remark: listed apart in the source
# [10] = target: T1, D(2) dopamine receptor; conditions: CHO; remark: listed apart in the source
# [11] = target: T1, D(2) dopamine receptor; conditions: CHO; remark: listed apart in the source
# [12] = target: T1, D(2) dopamine receptor; experiment: Agonist activity at human D2L receptor expressed in FlpIn CHO cells assessed as induction of ERK1/2 phosphorylation by AlphaScreen assay; format: cell-based
# [13] = target: T1, D(2) dopamine receptor; experiment: Agonist activity at human D2L receptor expressed in FlpIn CHO cells assessed as inhibition of forskolin-stimulated cAMP production treated for 30 mins by AlphaScreen assay relative to dopamine; format: functional, cell-based
# How it was run: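 D2L-expressing FlpIn CHO cells grown overnight, then preincubated 45 min in HBSS stimulation buffer (1 mg/mL BSA, 0.5 mM IBMX, 5 mM HEPES, pH 7.4). Agonist and 300 nM forskolin added together for 30 min at 37 °C. Stopped with ice-cold ethanol, dried, lysed in detection buffer; cAMP measured by AlphaScreen. Operational-model fit gives log(τ/KA); n = 4.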
# [14] = target: T1, D(2) dopamine receptor; experiment: Agonist activity at human D2L receptor expressed in FlpIn CHO cells assessed as induction of ERK1/2 phosphorylation by AlphaScreen assay relative to dopamine; format: cell-based
# How it was run: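 FlpIn CHO cells stably expressing human D2L receptor, seeded at 50 000 cells/well, serum-starved overnight. Ligands added at 37 °C for 5−10 min, time set per ligand from prior time-course runs. Lysed in SureFire buffer; phospho-ERK1/2 read by AlphaScreen. Curves fitted to three-parameter logistic; Emax as % of dopamine maximum. Three to four experiments in duplicate.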
# [15] = target: T1, D(2) dopamine receptor; experiment: Competitive antagonist activity at human D2L receptor expressed in FlpIn CHO cells assessed as inhibition of dopamine-induced ERK1/2 phosphorylation treated for 30 mins prior to dopamine stimulation for 5 mins by AlphaScreen assay; format: cell-based
# How it was run: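 Human D2L FlpIn CHO cells serum-starved overnight. Inhibitor at a range of dilutions for 30 min at 37 °C, then 10 nM dopamine for 5 min. Lysed; phospho-ERK1/2 detected by AlphaScreen. pIC50 taken from inhibition curves; three to four experiments in duplicate.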
# [16] = target: T1, D(2) dopamine receptor; experiment: Agonist activity at human D2L receptor expressed in FlpIn CHO cells assessed as inhibition of forskolin-stimulated cAMP production treated for 30 mins by AlphaScreen assay; format: functional, cell-based
# T1 sequence (P14416 whole entry): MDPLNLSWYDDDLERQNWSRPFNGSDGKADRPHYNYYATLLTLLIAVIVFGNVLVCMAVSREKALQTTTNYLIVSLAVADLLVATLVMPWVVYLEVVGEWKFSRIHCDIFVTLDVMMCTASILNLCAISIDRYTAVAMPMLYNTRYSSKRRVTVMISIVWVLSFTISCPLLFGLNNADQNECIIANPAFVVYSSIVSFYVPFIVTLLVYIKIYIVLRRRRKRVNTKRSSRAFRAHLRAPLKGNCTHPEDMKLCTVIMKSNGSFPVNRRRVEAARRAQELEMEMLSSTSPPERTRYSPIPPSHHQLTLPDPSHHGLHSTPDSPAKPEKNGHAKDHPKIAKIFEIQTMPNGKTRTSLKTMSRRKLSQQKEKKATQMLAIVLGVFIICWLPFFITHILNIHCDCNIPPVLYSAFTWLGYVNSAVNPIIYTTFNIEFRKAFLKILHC
compound,measurement,setting,value
COc1ccccc1N1CCN(CCCCCCNC(=O)OC(C)(C)C)CC1,Ki,[1],74.8 nM
same,IC50,[2],3.98 nM
same,inhibition,[3],Active
COc1ccccc1N1CCN(CCCCCNC(=O)OC(C)(C)C)CC1,Activity,[4],inactive
same,Retention_time,[5],10.43 min
same,Ki,[1],12.1 nM
same,EC50,[6],1.43 nM
same,Emax,[7],19%
same,pKA,[8],7.06
same,log(activity),[9],0.19
same,pKA,[10],8.77
same,log(activity),[11],-0.67
Cc1cc(C)c2c(N)c(C(=O)NCCN3CCC(O)(c4ccc(Cl)cc4)CC3)sc2n1,Retention_time,[5],8.06 min
same,Ki,[1],910 nM
COc1nc2sc(C(=O)NCCCCCN3CCN(c4cccc(Cl)c4Cl)CC3)c(N)c2c(C)c1Cl,Retention_time,[5],11.66 min
same,Ki,[1],15.5 nM
same,EC50,[12],87.6 nM
same,Emax,[13],71%
same,Emax,[14],17%
same,Ka,[8],58.9 nM
same,pKA,[8],6.89
same,log(activity),[9],0.28
same,pKA,[10],7.1
same,log(activity),[11],-0.65
COc1ccccc1N1CCN(CCCCNC(=O)OC(C)(C)C)CC1,Activity,[4],inactive
same,Ki,[1],18.9 nM
same,EC50,[6],0.6 nM
same,Emax,[7],13%
CC(C)(C)OC(=O)NCCCCN1CCC(O)(c2ccc(Cl)cc2)CC1,Activity,[4],inactive
same,Ki,[1],2110 nM
CC(C)(C)OC(=O)NCCCCCN1CCN(c2cccc(Cl)c2Cl)CC1,Retention_time,[5],10.43 min
same,Ki,[1],42.6 nM
same,pKA,[8],7.73
same,log(activity),[9],0.43
same,pKA,[10],7.14
same,log(activity),[11],-0.51
COc1ccccc1N1CCN(CCCNC(=O)c2sc3nc(OC)c(Cl)c(C)c3c2N)CC1,Ki,[1],19.5 nM
same,Kb,[15],741 nM
same,pKb,[15],6.13
CC(C)(C)OC(=O)NCCN1CCC(O)(c2ccc(Cl)cc2)CC1,Activity,[4],inactive
same,Retention_time,[5],7.68 min
same,Ki,[1],2750 nM
CC(C)(C)OC(=O)NCCCN1CCC(O)(c2ccc(Cl)cc2)CC1,Activity,[4],inactive
same,Ki,[1],1350 nM
Cc1cc(C)c2c(N)c(C(=O)NCCCCCN3CCN(c4cccc(Cl)c4Cl)CC3)sc2n1,Retention_time,[5],10.13 min
same,Ki,[1],11.2 nM
same,EC50,[16],0.3 nM
same,EC50,[12],13.2 nM
same,Emax,[13],50%
same,Emax,[14],13%
same,pKA,[8],9
same,log(activity),[9],-0.06
same,pKA,[10],7.9
same,log(activity),[11],-0.78
COc1ccccc1N1CCN(CCNC(=O)c2sc3nc(OC)c(Cl)c(C)c3c2N)CC1,Ki,[1],48.3 nM
same,Kb,[15],355 nM
same,pKb,[15],6.45
Cc1cc(C)c2c(N)c(C(=O)NCCCCCN3CCC(O)(c4ccc(Cl)cc4)CC3)sc2n1,Ki,[1],1980 nM
COc1ccccc1N1CCN(CCCCCNC(=O)c2sc3nc(C)cc(C)c3c2N)CC1,Retention_time,[5],8.89 min
same,Ki,[1],9.1 nM
same,Emax,[13],33%
same,pKA,[8],8.84
same,log(activity),[9],-0.42
COc1ccccc1N1CCN(CCCCCCNC(=O)c2sc3nc(OC)c(Cl)c(C)c3c2N)CC1,Ki,[1],0.6 nM
same,EC50,[6],5.49 nM
same,Emax,[7],14%
CC(C)(C)OC(=O)NCCCCCN1CCC(O)(c2ccc(Cl)cc2)CC1,Activity,[4],inactive
same,Ki,[1],2050 nM
COc1ccccc1N1CCN(CCCNC(=O)OC(C)(C)C)CC1,Activity,[4],inactive
same,Retention_time,[5],7.74 min
same,Ki,[1],16.1 nM
same,EC50,[6],0.39 nM
same,Emax,[7],31%
NCCc1ccc(O)c(O)c1,pKA,[10],7.98
same,log(activity),[11],0.79
Cc1cc(C)c2c(N)c(C(=O)NCCCCCCN3CCC(O)(c4ccc(Cl)cc4)CC3)sc2n1,Retention_time,[5],8.39 min
same,Ki,[1],975 nM
COc1ccccc1N1CCN(CCCCCNC(=O)c2sc3nc(OC)c(Cl)c(C)c3c2N)CC1,Retention_time,[5],9.84 min
same,Ki,[1],3.5 nM
same,EC50,[6],2.69 nM
same,Emax,[7],17%
same,pKA,[8],7.47
same,log(activity),[9],-0.26
same,pKA,[10],8.86
same,log(activity),[11],-0.65
OC1(c2ccc(Cl)cc2)CCNCC1,Ki,[1],9090 nM
COc1ccccc1N1CCN(CCCCNC(=O)c2sc3nc(OC)c(Cl)c(C)c3c2N)CC1,Retention_time,[5],9.3 min
same,Ki,[1],6.3 nM
same,Kb,[15],490 nM
same,pKb,[15],6.31
Cc1cc(C)c2c(N)c(C(=O)NCCCN3CCC(O)(c4ccc(Cl)cc4)CC3)sc2n1,Ki,[1],1700 nM
COc1ccccc1N1CCNCC1,Ki,[1],4110 nM
same,IC50,[2],> 1000 nM
same,pIC50,[2]; cho,< 6
same,Kb,[15],479 nM
same,pKb,[15],6.32
same,inhibition,[3],Active
CC(C)(C)OC(=O)NCCCCCCN1CCC(O)(c2ccc(Cl)cc2)CC1,Activity,[4],inactive
same,Retention_time,[5],8.77 min
same,Ki,[1],902 nM
Clc1cccc(N2CCNCC2)c1Cl,Ki,[1],1160 nM
Cc1cc(C)c2c(N)c(C(=O)NCCCCN3CCC(O)(c4ccc(Cl)cc4)CC3)sc2n1,Ki,[1],2250 nM
